Measured values as given in ChEMBL document CHEMBL1121378, “Lipophilic and hydrophilic esters of 4-acetyl-2-(2-hydroxyethyl)-5,6-bis(4-chlorophenyl)-2H-pyridazin-3-one as antihypertensive agents” (1980).

Experiments:
Assay type in all cases: functional
[1] = system: Rattus norvegicus; experiment: Antihypertensive activity in spontaneously hypertensive rats was measured as average blood pressure at 100 mg/kg, p.o. after 24 hours of postdose-1; conditions: route oral
Summary of the method: (§1)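 SHR model with two successive doses, designated dose 1 and dose 2. Group-average blood pressure in mmHg was recorded before dosing and at 4 h and 24 h after each dose. The route is oral unless marked intra-arterial or subcutaneous. A table footnote marks doses that gave no significant lowering at 4 or 24 h postdose.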

[2] = system: Rattus norvegicus; experiment: Antihypertensive activity in spontaneously hypertensive rats was measured as average blood pressure at 100 mg/kg, p.o. after 24 hours of postdose-2; conditions: route oral; summary of the method: as §1
[3] = system: Rattus norvegicus; experiment: Antihypertensive activity in spontaneously hypertensive rats was measured as average blood pressure at 4 mg/kg, po after 24 hours of postdose-1; summary of the method: as §1
[4] = system: Rattus norvegicus; experiment: Antihypertensive activity in spontaneously hypertensive rats was measured as average blood pressure at 4 mg/kg, p.o. after 24 hours of postdose-2; conditions: route oral; summary of the method: as §1
[5] = system: Rattus norvegicus; experiment: Antihypertensive activity in spontaneously hypertensive rats was measured as average blood pressure at 4 mg/kg, p.o. after 4 hours of postdose-1; conditions: route oral; summary of the method: as §1
[6] = system: Rattus norvegicus; experiment: Antihypertensive activity in spontaneously hypertensive rats was measured as average blood pressure at 4 mg/kg, p.o. after 4 hours of postdose-2; conditions: route oral; summary of the method: as §1
[7] = system: Rattus norvegicus; experiment: Antihypertensive activity in spontaneously hypertensive rats was measured as average blood pressure at 4 mg/kg, po before predose; summary of the method: as §1
[8] = system: Rattus norvegicus; experiment: Antihypertensive activity in spontaneously hypertensive rats was measured as average blood pressure at 100 mg/kg, p.o. after 4 hours of postdose-1; conditions: route oral; summary of the method: as §1
[9] = system: Rattus norvegicus; experiment: Antihypertensive activity in spontaneously hypertensive rats was measured as average blood pressure at 100 mg/kg, p.o. after 4 hours of postdose-2; conditions: route oral; summary of the method: as §1
[10] = system: Rattus norvegicus; experiment: Antihypertensive activity in spontaneously hypertensive rats was measured as average blood pressure at 100 mg/kg, p.o. before predose; conditions: route oral; summary of the method: as §1
[11] = system: Rattus norvegicus; experiment: Antihypertensive activity in spontaneously hypertensive rats was measured as average blood pressure at 12 mg/kg, p.o. after 24 hours of postdose-1; conditions: route oral; summary of the method: as §1
[12] = system: Rattus norvegicus; experiment: Antihypertensive activity in spontaneously hypertensive rats was measured as average blood pressure at 12 mg/kg, p.o. after 24 hours of postdose-2; conditions: route oral; summary of the method: as §1
[13] = system: Rattus norvegicus; experiment: Antihypertensive activity in spontaneously hypertensive rats was measured as average blood pressure at 12 mg/kg, p.o. after 4 hours of postdose-1; conditions: route oral; summary of the method: as §1
[14] = system: Rattus norvegicus; experiment: Antihypertensive activity in spontaneously hypertensive rats was measured as average blood pressure at 12 mg/kg, p.o. after 4 hours of postdose-2; conditions: route oral; summary of the method: as §1
[15] = system: Rattus norvegicus; experiment: Antihypertensive activity in spontaneously hypertensive rats was measured as average blood pressure at 12 mg/kg, p.o. before predose; conditions: route oral; summary of the method: as §1

CC(=O)c1c(-c2ccc(Cl)cc2)c(-c2ccc(Cl)cc2)nn(CCOC(=O)CN)c1=O.Cl
BP [1]: 131 mmHg | BP [2]: 166 mmHg | BP [3]: 189 mmHg | BP [4]: 175 mmHg | BP [5]: 162 mmHg | BP [6]: 161 mmHg | BP [7]: 184 mmHg | BP [8]: 138 mmHg | BP [9]: 124 mmHg | BP [10]: 178 mmHg | BP [11]: 161 mmHg | BP [12]: 164 mmHg | BP [13]: 164 mmHg | BP [14]: 153 mmHg | BP [15]: 199 mmHg
